Reference: ChEMBL document CHEMBL1124344, “5-Piperazinylalkyl-2(3H)-oxazolones with neuroleptic activity” (J Med Chem, 1989)

What was measured:
[1] = tested on: Mus musculus; assay: Inhibition of spontaneous motor activity in mice, by administering perorally; format: functional; conditions: po
How it was run: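 Mice in groups of five were dosed orally with gum arabic suspensions at 10 mL/kg after an overnight fast, with a vehicle control group. Locomotion was counted for 10 min in a photocell activity cage, in at least two groups per dose. ED50, by probit analysis, is the dose giving 50% inhibition against controls.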

[2] = tested on: Rattus norvegicus; assay: Antagonistic activity against apomorphine-induced stereotypy in rats, by administering perorally at a dose of 100 mg/kg; format: functional; conditions: route oral
How it was run: (§1)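 Male rats fasted overnight and given oral doses in arabic gum suspension (10 mL/kg) 1 h, or 1 and 5 h, before challenge. Apomorphine 3 mg/kg iv, with stereotypy observed 20 min later. ED50 is the dose inhibiting stereotypy in 50% of rats, per Janssen's method. Parenthetical entries give the maximal dose and percent activity.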

[3] = tested on: Mus musculus; assay: Inhibition of amphetamine-induced hypermobility in mice following p.o. administration.; format: functional; conditions: po
How it was run: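 Compounds were given orally to male mice (gum arabic suspension, 10 mL/kg, fasted) in groups of five. Amphetamine 4 mg/kg ip followed 30 min later. After another 10 min, motility was recorded for 15 min with a photocell actophotometer. ED50, by probit analysis, is the dose giving 50% reduction against controls.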

[4] = Lethal dose in mice (LD50) following i.p. dosing; format: toxicity, organism-based; conditions: mouse, in vivo, ip
How it was run: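 Acute toxicity tested in mice by the intraperitoneal route. LD50 is the dose killing 50% of treated mice, computed by Finney probit analysis; values are approximate.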

[5] = tested on: Rattus norvegicus; assay: Activity to evoke catalepsy in rats, by administering perorally at a dose of 100 mg/kg; format: functional; conditions: route oral, read-out: Inhibition
How it was run: (§2)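 Rats fasted overnight and given oral doses in arabic gum suspension (10 mL/kg), 1 h before screening or 1 and 5 h before profile testing. Forelegs placed on a horizontal bar 7 cm high, three times at 5-min intervals. Immobility of at least 15 s counts as catalepsy. ED50 is the dose giving catalepsy in 50% of rats, by probit analysis. Parenthetical entries give the maximal dose and percent activity.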

[6] = tested on: Rattus norvegicus; assay: Antagonistic activity against apomorphine-induced stereotypy in rats, by administering perorally at a dose of 50 mg/kg; format: functional; conditions: route oral; how it was run: as §1
[7] = tested on: Rattus norvegicus; assay: Activity to evoke catalepsy in rats, by administering perorally; format: functional; conditions: po; how it was run: as §2
[8] = tested on: Mus musculus; assay: Inhibition of spontaneous motor activity in mice, by administering perorally at a dose of 100 mg/kg; format: functional; conditions: route oral
How it was run: (§3)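 Mice fasted overnight, then dosed orally with compound (weighed as base) suspended in arabic gum, 10 mL/kg, with vehicle controls; 1 h pretreatment for screening tests, 1 or 5 h for others. Groups of five; locomotor activity counted 10 min in photocell activity cage, at least two groups per dose. ED50 = dose giving 50% inhibition versus controls, by probit analysis.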

[9] = tested on: Mus musculus; assay: Antagonistic activity against amphetamine-induced Hypermobility in mice, by administering perorally at a dose of 100 mg/kg; format: functional; conditions: route oral
How it was run: (§4)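 Male mice in groups of five, fasted overnight, given oral drug in arabic gum suspension (10 mL/kg) 1 or 5 h ahead. Amphetamine 4 mg/kg ip given 30 min after drug. Ten minutes later locomotion is recorded for 15 min in a photocell actophotometer. ED50 is 50% reduction versus control hypermotility, by probit analysis. Parenthetical entries give the maximal dose and percent activity.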

[10] = tested on: Rattus norvegicus; assay: Activity to evoke catalepsy in rats, by administering perorally at a dose of 20 mg/kg; format: functional; conditions: route oral, read-out: Inhibition; how it was run: as §2
[11] = tested on: Mus musculus; assay: Antagonistic activity against amphetamine-induced Hypermobility in mice, by administering perorally at a dose of 20 mg/kg; format: functional; conditions: route oral; how it was run: as §4
[12] = tested on: Mus musculus; assay: Inhibition of spontaneous motor activity in mice, by administering perorally at a dose of 20 mg/kg; format: functional; conditions: route oral; how it was run: as §3
[13] = tested on: Rattus norvegicus; assay: Antagonistic activity against apomorphine-induced stereotypy in rats, by administering perorally at a dose of 20 mg/kg; format: functional; conditions: route oral; how it was run: as §1
[14] = tested on: Rattus norvegicus; assay: Antagonistic activity against apomorphine-induced stereotypy in rats, by administering perorally; format: functional; conditions: po; how it was run: as §1

Compound | ED50 [1] [mg/kg] | inhibition in vivo at 100 mg/kg [2] [%] | ED50 [3] [mg/kg] | LD50 [4] [mg/kg] | percent of rats showing catalepsy at 100 mg/kg [5] [%] | inhibition in vivo at 50 mg/kg [6] [%] | ED50 [7] [mg/kg] | inhibition in vivo at 100 mg/kg [8] [%] | inhibition in vivo at 100 mg/kg [9] [%] | percent of rats showing catalepsy at 20 mg/kg [10] [%] | inhibition in vivo at 20 mg/kg [11] [%] | inhibition in vivo at 20 mg/kg [12] [%] | inhibition in vivo at 20 mg/kg [13] [%] | ED50 [14] [mg/kg]
Oc1nc(-c2ccc(F)cc2)c(CCN2CCN(c3ccccc3Cl)CC2)o1 | 14.2 | 0 | 15 | > 1000 | 30 |  |  |  |  |  |  |  |  | 
Oc1nc(-c2ccc(F)cc2)c(CCN2CCN(c3cccc(C(F)(F)F)c3)CC2)o1 | 16.9 | 0 | 11.6 | > 1000 | 0 |  |  |  |  |  |  |  |  | 
Oc1nc(-c2ccc(Cl)cc2)c(CCN2CCN(c3ccccn3)CC2)o1 | 14.1 |  | 14.3 | 375 |  | 0 | 47 |  |  |  |  |  |  | 
CNC(=O)n1c(-c2ccc(F)cc2)c(CCN2CCN(c3ccccc3)CC2)oc1=O | 16.5 |  | 9.9 | 750 | 0 |  |  |  |  |  |  |  |  | 
Oc1nc(-c2ccc(F)cc2)c(CCN2CCN(c3cc(Cl)c(Cl)c(Cl)c3)CC2)o1 |  | 0 |  | > 1000 | 0 |  |  | 0 | 0 |  |  |  |  | 
Oc1nc(-c2ccc(F)cc2)c(CCN2CCN(c3ccc(Cl)c(Cl)c3Cl)CC2)o1 |  |  |  | 750 |  |  |  |  |  | 0 | 0 | 0 | 0 | 
Oc1nc(-c2ccc(F)cc2)c(CCN2CCN(c3cccc(Cl)c3)CC2)o1 | 58.5 |  | 54.1 | > 1000 | 0 |  |  |  |  |  |  |  |  | 80
Oc1nc(-c2ccc(Cl)cc2)c(CN2CCN(c3ccccc3)CC2)o1 |  | 0 |  | > 1000 | 0 |  |  | 15 | 0 |  |  |  |  | 
Oc1nc(-c2ccc(F)cc2)c(CCN2CCN(c3ccccc3)CC2)o1 | 3.6 |  | 5.4 | > 2000 |  |  | 87 |  |  |  |  |  |  | 47.5
COc1ccc(N2CCN(CCc3oc(O)nc3-c3ccc(F)cc3)CC2)cc1 |  | 0 |  | > 1000 | 0 |  |  | 33 | 0 |  |  |  |  | 
Oc1nc(-c2ccc(F)cc2)c(CCN2CCN(c3cc(Cl)c(Cl)cc3Cl)CC2)o1 |  |  |  | 750 |  |  |  |  |  | 0 | 0 | 0 | 0 | 
Oc1nc(-c2ccc(F)cc2)c(CCN2CCN(c3ccc(Cl)cc3)CC2)o1 | 200 | 0 |  | > 1000 | 0 |  |  |  | 0 |  |  |  |  | 
CC(=O)n1c(-c2ccc(F)cc2)c(CCN2CCN(c3cc(Cl)cc(Cl)c3)CC2)oc1=O | 4.5 | 10 | 2.7 | 1000 | 0 |  |  |  |  |  |  |  |  | 
Cc1ccc(-c2nc(O)oc2CCN2CCN(c3ccccc3)CC2)cc1 | 6.4 | 0 | 2 | 400 | 0 |  |  |  |  |  |  |  |  | 
CC(=O)n1c(-c2ccc(F)cc2)c(CCN2CCN(c3ccccc3)CC2)oc1=O | 2.7 |  | 4.7 | 350 |  |  | 30.5 |  |  |  |  |  |  | 44
